Experimental data from ChEMBL document CHEMBL1275434, “In vitro evaluation of CBR-2092, a novel rifamycin-quinolone hybrid antibiotic: studies of the mode of action in Staphylococcus aureus” (Antimicrob Agents Chemother, 2008).
Converted amounts (≈) assume the structure as drawn. The source made the active and inactive calls. No cut-off for these calls is given here.

Legend:
Staphylococcus aureus [1] = assay: Antimicrobial activity against rifampin-sensitive Staphylococcus aureus CB190 harboring rpoB N474K mutant gene by broth microdilution method; assay type: functional
How it was run: (§1)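 CLSI broth microdilution MIC in cation-adjusted Mueller-Hinton (MHII) broth supplemented with 0.002% (vol/vol) polysorbate 80, included to limit compound loss to plastic surfaces.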

Staphylococcus aureus [2] = assay: Antimicrobial activity against rifampin-sensitive Staphylococcus aureus CB190 harboring rpoB E473 mutant gene by broth microdilution method; assay type: functional; how it was run: as §1
Staphylococcus aureus [3] = assay: Antimicrobial activity against Staphylococcus aureus CB1882 harboring rpoB R484H mutant gene, L520 deficient gyrA gene and R236 duplicated parC gene by agar dilution method; assay type: functional
How it was run: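 CLSI agar dilution MIC on MHII base medium against stepwise-passage isolates; passage was in MHII broth without polysorbate 80, daily at 37°C.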

Staphylococcus aureus [4] = assay: Antimicrobial activity against Staphylococcus aureus CB1335 harboring rpoB H481Y, parC S80F, parE E474Q and gyrA S84L mutant genes selected after 0.8 ug/ml drug exposure by broth microdilution method; assay type: functional
Staphylococcus aureus [5] = assay: Antimicrobial activity against Staphylococcus aureus CB1884 harboring rpoB R484H mutant gene, L520 deficient gyrA gene, gyrA S84L mutant gene, R236 duplicated par C gene and parCH103Y mutant gene by broth microdilution; assay type: functional
How it was run: (§2)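 CLSI broth microdilution MIC in MHII broth with 0.002% (vol/vol) polysorbate 80. Isolates came from daily stepwise broth passage at sub-MIC drug (MHII without polysorbate 80, 10^6 CFU/ml inoculum, 20–24 h shaking at 37°C), were purified drug-free, and were sequenced at target loci.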

Staphylococcus aureus [6] = assay: Antimicrobial activity against Staphylococcus aureus CB809 harboring rpoB H481Y and parC S80F mutant genes by broth microdilution method
Staphylococcus aureus [7] = assay: Antimicrobial activity against Staphylococcus aureus CB1952 harboring rpoB S486L, gyrA […], gyrA E88Q, gyrA G532S, parC S80F, parC E84L mutant genes selected after CBR-2092 exposure for 21 days by broth microdilution method; assay type: functional; conditions: CB1952, 504 h
How it was run: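 CLSI broth microdilution MIC in MHII with 0.002% polysorbate 80 against strains from 20–21 days of stepwise passage of rifamycin- and/or quinolone-resistant parents; CBR-2092 passages used MHII with 0.002% polysorbate 80.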

Staphylococcus aureus [8] = assay: Antimicrobial activity against Staphylococcus aureus CB815 harboring rpoB H481Y, gyrA […] and parC S80F mutant genes by agar dilution method; assay type: functional
How it was run: (§3)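 CLSI agar dilution MIC with cation-adjusted Mueller-Hinton (MHII) agar as the base medium.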

Staphylococcus aureus [9] = assay: Antimicrobial activity against Staphylococcus aureus CB1883 harboring rpoB R484H mutant gene, L520 deficient gyrA gene, gyrA S84L mutant gene and R236 duplicated par C gene; assay type: functional
Staphylococcus aureus [10] = assay: Antimicrobial activity against Staphylococcus aureus CB1416 harboring rpo BH481Y and gyrA L795S mutant genes selected after 0.1 ug/ml drug exposure by broth microdilution method
Staphylococcus aureus [11] = assay: Antimicrobial activity against Staphylococcus aureus CB1354 harboring rpoB H481Y, parC S80F, parE R455H and gyrA S84L mutant genes selected after 0.53 ug/ml drug exposure by broth microdilution method; assay type: functional
Staphylococcus aureus [12] = assay: Antimicrobial activity against Staphylococcus aureus CB1882 harboring rpoB R484H mutant gene, L520 deficient gyrA gene and R236 duplicated parC gene; assay type: functional
Staphylococcus aureus [13] = assay: Antimicrobial activity against wild-type Staphylococcus aureus CB190; assay type: functional
Staphylococcus aureus [14] = assay: Inhibition of RNA synthesis in Staphylococcus aureus CB190 assessed as decrease in [5,6-3H]uridine incorporation at 0.5 ug/ml; assay type: functional, organism-based
Staphylococcus aureus [15] = assay: Antimicrobial activity against Staphylococcus aureus CB812 harboring rpo B H481Y and gyrA S84L mutant genes by broth microdilution method; assay type: functional; how it was run: as §1
Staphylococcus aureus [16] = assay: Antimicrobial activity against Staphylococcus aureus CB1954 harboring rpoB H481Y, gyrA S84L, K809 deficient gyrA, parC S80F, parC A523D mutant genes selected after CBR-2092 exposure for 7 days by agar dilution method; assay type: functional; conditions: CB1954, 168 h; how it was run: as §3
Staphylococcus aureus [17] = assay: Antimicrobial activity against Staphylococcus aureus CB1523 harboring rpoB H481Y and gyrA A26V mutant genes selected after 0.25 ug/ml drug exposure by broth microdilution method; assay type: functional
How it was run: (§4)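 CLSI broth microdilution in cation-adjusted Mueller-Hinton (MHII) broth supplemented with 0.002% (vol/vol) polysorbate 80 to limit compound loss to plastic. Strains are spontaneous single-step mutants isolated on agar from an rpoB H481Y parent (RN4220 background), purified through drug-free passage with the resistance phenotype re-verified as stable before testing; target loci genotyped by PCR amplification and sequencing.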

Staphylococcus aureus [18] = assay: Antimicrobial activity against Staphylococcus aureus CB1327 harboring rpoB H481Y and gyrA S84L mutant genes selected after 0.2 ug/ml drug exposure by broth microdilution method; assay type: functional
How it was run: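 CLSI broth microdilution MIC in cation-adjusted Mueller-Hinton (MHII) broth with 0.002% (vol/vol) polysorbate 80. Single-step mutants were selected on agar […], purified by drug-free passage, their phenotype re-verified, and resistance loci sequenced.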

Staphylococcus aureus [19] = assay: Antimicrobial activity against rifampin-sensitive Staphylococcus aureus CB190 harboring rpoB Q468K mutant gene by broth microdilution method; assay type: functional; how it was run: as §1
Staphylococcus aureus [20] = assay: Inhibition of cell wall synthesis in rifamycin-resistant Staphylococcus aureus CB370 harboring rpoB H481Y mutant gene assessed as decrease in [2,3-3H]D-alanine incorporation at 0.5 ug/ml; assay type: functional, organism-based
How it was run: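 Time-course radiolabel incorporation in S. aureus cultures with test agent. Precursors: [methyl-3H]thymidine (DNA), [5,6-3H]uridine (RNA), L-[3,4,5-3H]leucine (protein), [2,3-3H]D-alanine (cell wall). At each time point, incorporation with agent is expressed relative to the DMSO-treated control culture as percent incorporation. Time-zero incorporation is set to 100%.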

Staphylococcus aureus [21] = assay: Antimicrobial activity against Staphylococcus aureus CB1881 harboring rpoB R484H mutant gene and L520 deficient gyrA gene by broth microdilution method; assay type: functional; how it was run: as §2
Staphylococcus aureus [22] = assay: Antimicrobial activity against Staphylococcus aureus CB1953 harboring rpoB H481Y, gyrA S84L, gyrA V598I, parC S80F, parC R570H mutant genes selected after CBR-2092 exposure for 7 days by broth microdilution method; assay type: functional; conditions: CB1953, 168 h; how it was run: as §1
Staphylococcus aureus [23] = assay: Antimicrobial activity against Staphylococcus aureus CB808 harboring quinolone-resistant parC S80F mutant gene by broth microdilution method; assay type: functional; how it was run: as §1
Staphylococcus aureus [24] = assay: Antimicrobial activity against Staphylococcus aureus CB1524 harboring rpoB H481Y and gyrA G773V mutant genes selected after 0.25 ug/ml drug exposure by broth microdilution method; assay type: functional; how it was run: as §4
[25] = Inhibition of Staphylococcus aureus RpoB H481Y mutant
How it was run: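 Recombinant S. aureus σA RNA polymerase holoenzyme carrying RpoB H481Y. Single-round transcription of the pGL2B-T7A1-G-less template. The 272-nt G-less RNA product is quantified by gel electrophoresis. IC50 is the concentration that inhibits 50% of product formed without inhibitor.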

Staphylococcus aureus [26] = assay: Antimicrobial activity against Staphylococcus aureus CB814 harboring fluoroquinolone-resistant gyrA S84L and parC S80F mutant genes by broth microdilution method; assay type: functional; how it was run: as §1

## CO[C@H]1/C=C/O[C@@]2(C)Oc3c(C)c(O)c4c(O)c(c(/C=N/N5CCC(N(C)C6([C@@H]7CCN(c8c(F)cn9c(=O)c(C(=O)O)cc(C%10CC%10)c9c8C)C7)CC6)CC5)c(O)c4c3C2=O)NC(=O)/C(C)=C\C=C\[C@H](C)[C@H](O)[C@@H](C)[C@@H](O)[C@@H](C)[C@H](OC(C)=O)[C@@H]1C
Staphylococcus aureus [1]
  MIC: 0.25 µg/mL (≈ 0.207 µM)
Staphylococcus aureus [2]
  MIC: 0.25 µg/mL (≈ 0.207 µM)
Staphylococcus aureus [3]
  MIC: 0.5 µg/mL (≈ 0.415 µM)
Staphylococcus aureus [4]
  MIC: > 16 µg/mL
Staphylococcus aureus [5]
  MIC: 64 µg/mL (≈ 53.1 µM)
Staphylococcus aureus [6]
  MIC: 0.25 µg/mL (≈ 0.207 µM)
Staphylococcus aureus [7]
  MIC: 31 µg/mL (≈ 25.7 µM)
Staphylococcus aureus [8]
  MIC: 0.25 µg/mL (≈ 0.207 µM)
Staphylococcus aureus [9]
  Time: 47 min
Staphylococcus aureus [10]
  MIC: 0.5 µg/mL (≈ 0.415 µM)
Staphylococcus aureus [11]
  MIC: 16 µg/mL (≈ 13.3 µM)
Staphylococcus aureus [12]
  Time: 45 min
Staphylococcus aureus [13]
  Time: 38 min
Staphylococcus aureus [14]
  Activity: Active
Staphylococcus aureus [15]
  MIC: 0.5 µg/mL (≈ 0.415 µM)
Staphylococcus aureus [16]
  MIC: 2 µg/mL (≈ 1.66 µM)
Staphylococcus aureus [17]
  MIC: 1 µg/mL (≈ 0.83 µM)
Staphylococcus aureus [18]
  MIC: 0.5 µg/mL (≈ 0.415 µM)
Staphylococcus aureus [19]
  MIC: 0.5 µg/mL (≈ 0.415 µM)
Staphylococcus aureus [20]
  Activity: Active
Staphylococcus aureus [21]
  MIC: 0.5 µg/mL (≈ 0.415 µM)
Staphylococcus aureus [22]
  MIC: 16 µg/mL (≈ 13.3 µM)
Staphylococcus aureus [23]
  MIC: 0.015 µg/mL (≈ 0.0124 µM)
Staphylococcus aureus [24]
  MIC: 2 µg/mL (≈ 1.66 µM)
[25]
  IC50: > 25 µM
Staphylococcus aureus [26]
  MIC: 0.015 µg/mL (≈ 0.0124 µM)
